Measurements from ChEMBL document CHEMBL1156641, “Linear and cyclic C18 terpenoids from the southern Australian marine brown alga Cystophora moniliformis” (J Nat Prod, 2008).
Calls of active or inactive are those of the source. The rule behind the calls is not given here.

Key:
P388 = assay: Antitumor activity against mouse P388 cells after 72 hrs by MTT assay; type: functional, cell-based; conditions: P388, 72 h
Method in brief: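 P388 murine leukemia cells were incubated 72 h with a 2-fold dilution series of sample, tested from 1 mg/mL. Growth was read by MTT reduction to formazan (absorbance) relative to untreated control cells. The concentration giving 50% growth reduction is reported as IC50.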

[1] = system: Trichophyton mentagrophytes; assay: […] activity against Trichophyton mentagrophytes ATCC 28185 assessed as zone of inhibition at 1 mg/mL; type: functional, organism-based
Method in brief: (§1)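 Disk diffusion: fungal inoculum of known concentration mixed into potato dextrose or Mueller Hinton agar and poured as a lawn. Samples at 1 mg/mL were applied to 6 mm filter paper disks, solvent evaporated, and disks placed on the seeded agar with solvent and positive controls. After incubation, the zone of inhibition outside the disk was measured as radius in mm.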

[2] = system: Trichophyton mentagrophytes; assay: […] activity against Trichophyton mentagrophytes ATCC 28185 assessed as zone of inhibition; type: functional; method in brief: as §1

IC50 (P388) [µM]	SMILES	Activity [1]	inhibition zone (IZ) [2] [mm]
> 40	C=C(C)[C@H](O)CC/C(C)=C/CC/C(C)=C/CCC(C)=O	inactive	1
> 40	CC(=O)CC/C=C(\C)CC/C=C(\C)CC[C@@H](O)C(C)(C)O	inactive	1
> 40	COC(C)(C)[C@H](O)CC/C(C)=C/CC/C(C)=C/CCC(C)=O	inactive	1
> 40	CC(=O)CC/C=C(\C)CC/C=C(\C)CC/C=C(/C)CO	inactive	1

The remaining lines, values behind:

SMILES	IC50 (P388) [µM]	Activity [1]	inhibition zone (IZ) [2] [mm]
CC(=O)CC/C=C(\C)CCC1=C(C)CC[C@H](O)C1(C)C	> 40	inactive	1
CC(=O)CC/C=C(\C)CC[C@H]1C(C)(C)[C@@H](O)CC[C@]1(C)O [MONILIFORMINOL A]	> 40	inactive	1
CC(=O)CC/C=C(\C)CC[C@H]1C(C)(C)[C@@H](O)CC[C@@]1(C)O [MONILIFORMINOL B]	> 40	inactive	1
